CRFR2-BP ag: agonists of human CRF-binding protein/CRF-R2 receptor complex; 0.46% of 350,000 active; AID 588473; HEK293 CRF-R2/CRF-BP, calcium dye fluorescence (FLIPR); percent of saturating CRF peptide response; activation, % at 13.2 µM;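 active means activation of at least 50%, plus an integration ratio under a set limit after plate pattern correction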;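 further: plate controls were neutral control wells without compound for no effect and CRF at EC100 for full effect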
CRFBP-R2 block: CRF-BP/CRF-R2 complex antagonism. 0.59% of 350,000 active. HEK293 CRF-R2/CRF-BP, CRF-induced calcium fluorescence. inhibition, % at 11.8 µM;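 active means inhibition of the ligand-induced calcium signal above about 50% at the single tested concentration, limit read from the data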
DDE Tn6 FP inh: inhibitors of Tn6 peptide binding to human fibrin DD(E). P02675. Fibrin DD(E) TRITC-Tn6 fluorescence polarization displacement. inhibition, % at 8.3 µM. 0.21% of 370,000 active;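 active means inhibition above a per-campaign cutoff: mean of compounds within control limits plus 3 SD, cut at about 15% in these data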;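 further: 0% = median of all compound wells on the plate and 100% = blocking peptide control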
Target sequence (P02675 whole entry, looked up): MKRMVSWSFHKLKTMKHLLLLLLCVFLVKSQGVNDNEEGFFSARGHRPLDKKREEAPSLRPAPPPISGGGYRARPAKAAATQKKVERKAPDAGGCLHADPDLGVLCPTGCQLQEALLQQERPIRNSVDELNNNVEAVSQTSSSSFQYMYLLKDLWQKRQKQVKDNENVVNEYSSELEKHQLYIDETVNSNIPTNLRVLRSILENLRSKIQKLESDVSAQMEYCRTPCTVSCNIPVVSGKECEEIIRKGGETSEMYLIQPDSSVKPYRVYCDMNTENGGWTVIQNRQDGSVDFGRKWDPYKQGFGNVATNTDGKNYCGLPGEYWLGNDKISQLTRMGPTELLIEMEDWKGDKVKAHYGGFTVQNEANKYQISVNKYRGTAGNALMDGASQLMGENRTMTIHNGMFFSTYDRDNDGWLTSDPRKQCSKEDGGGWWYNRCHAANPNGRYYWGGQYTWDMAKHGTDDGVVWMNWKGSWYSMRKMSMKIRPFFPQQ
Tn7 DDE FP: inhibitors of Tn7 peptide binding to human fibrin DD(E); P02675; FP displacement of FITC-Tn7 peptide from fibrin DD(E); 0% = median of compound wells per plate; inhibition, % at 8.3 µM; 0.13% of 370,000 active;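 active means inhibition above the mean of compounds falling within the control limits plus 3 SD of them, cut at about 14% in these data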;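 further: 0% = plate median of compound wells and 100% = 10 µM Aha-Tn7 peptide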
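Assay system: Human clot-derived fibrin DD(E) complex | Buffer or medium: Tris/NaCl/CaCl2 buffer, pH 7.8 | Repeats: One replicate per compound | Benchmarks: Aha-Tn7 high control | Measure: % inhibition scaled between sample-field median and high-control FP | Schedule: 10 min plus 3 h, room temperature | Signal: Fluorescence polarization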
proKLK7 act: activators of human kallikrein-7 zymogen; P49862; purified proKLK7, EDANS-DABCYL substrate fluorescence; 100% is mature enzyme control, 0% vehicle; activation, % at 7 µM; 0.9% of 370,000 active; AID 652039;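 active means activation above the mean of all tested compounds plus 3 SD, computed per campaign excluding outliers beyond control limits, cut at about 13% in these data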
Target sequence (P49862 whole entry, looked up): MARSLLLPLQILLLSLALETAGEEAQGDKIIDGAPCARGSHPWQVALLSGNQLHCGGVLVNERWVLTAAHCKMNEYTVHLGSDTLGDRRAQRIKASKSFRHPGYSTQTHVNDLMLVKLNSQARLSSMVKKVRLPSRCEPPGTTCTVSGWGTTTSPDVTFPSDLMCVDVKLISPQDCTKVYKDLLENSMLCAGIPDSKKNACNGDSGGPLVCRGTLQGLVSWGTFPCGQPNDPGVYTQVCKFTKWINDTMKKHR
CendR NRP1 mod: alters CendR peptide binding to human NRP-1; FAM-RPARPAR peptide binding to NRP-1, fluorescence polarization; O14786; AID 602438; 0.85% of 360,000 active; inhibition, % at 25 µM;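 active means inhibition or corrected inhibition above about 18%, plus a signal ratio from 0.5 to 1.5, limit read from the data, passing the limit was not always enough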
* marks the source's active call; other numbers are inactive results; / = no result given. Hits are enriched below; roughly 2.9% of the tested compounds scored in any of these assays.

SMILES | CRFR2-BP ag | CRFBP-R2 block | DDE Tn6 FP inh | Tn7 DDE FP | proKLK7 act | CendR NRP1 mod
COc1ccc(-c2cc(C(=O)NN=Cc3ccccc3[N+](=O)[O-])[nH]n2)cc1 | / | / | -1.1 | 2.9 | -0.1 | /
COc1cc2c(cc1OC)CN(C(=O)CCNC(=O)c1ccc(Br)cc1)CC2 | 3.7 | -5.1 | -7.6 | 0.7 | -0.1 | 6.0
O=C(NCc1ccco1)Nc1ccc2snnc2c1 | 1.3 | -6.0 | -4.7 | 3.1 | -0.1 | 40.1*
O=S1(=O)c2ccc(N3CCC[C@H]3CO)cc2OCCCN1C1CC1 | / | / | 6.8 | -4.2 | -0.8 | /
CC(=O)Nc1ccccc1OCC(=O)N(Cc1ccccc1)C(C)C | -5.9 | -0.8 | -0.2 | -3.3 | -0.3 | 38.5*
Cc1cccc(C(=O)NC(=S)N2CCN(C)CC2)c1 | -1.0 | 22.0 | -5.2 | -4.2 | -0.3 | 3.7
CN(C)c1ccc(/C=C(/C(=O)c2ccc(Cl)cc2Cl)n2cncn2)cc1 | 70.8* | -122.2 | -0.9 | -8.5 | -0.2 | -264.6
CC(=O)Nc1cc(F)c2c(c1F)Cc1cc(F)ccc1-2 | -2.3 | 18.5 | -0.6 | 8.9 | -0.4 | 24.5*
CC[C@]12c3[nH]c4ccccc4c3CCN1C(=O)C(CC(=O)NCc1ccco1)C[C@@H]2C(=O)N1CCN(C(=O)c2ccco2)CC1 (stereo partly drawn) | 1.0 | -19.1 | -0.2 | 10.8 | -0.3 | 0.4
CCCc1nc2ccc(Cl)cn2c1Cc1ccsc1 | / | / | -1.8 | 9.0 | -0.3 | 27.9*
COC(=O)[C@]12C[C@H](CC(=O)NCC34CC5CC(CC(C5)C3)C4)C(=O)N(Cc3ccco3)C1=C[C@H](C1CCCC1)O[C@@H]2C | / | / | -5.1 | -3.1 | 0.8 | /
CCn1c(SC(C)C(=O)NC2CCCc3ccccc32)nnc1-c1cccs1 (stereo not drawn) | 10.9 | 32.1 | -0.3 | 0.1 | -0.2 | 33.5*
O=C(Nc1ccn(CCCNCc2ccc3c(c2)OCO3)c(=O)n1)OCc1ccccc1 | 0.9 | 110.3* | 6.3 | 5.5 | -0.4 | -6.3
CCOC(=O)/C=c1/s/c(=C/c2ccc3cc(OC)ccc3c2)c(=O)n1CC(=O)NCc1ccc2c(c1)OCO2 | 64.2* | -10.9 | -3.8 | 2.2 | -2.8 | -72.4
COc1ccc2c(C)c(CC(=O)N3CCN(C(=O)C4COc5ccccc5O4)CC3)c(=O)oc2c1C (stereo not drawn) | 0.4 | -10.6 | 5.4 | 6.0 | -1.4 | -2.1
COc1ccc(-c2cn3cccnc3n2)cc1NC(=O)C1CCCC1 | 0.1 | -6.1 | -3.6 | -4.1 | 2.4 | 2.2
COc1ccc(CCNc2nc(N3CCCCC3)nc(N3CCCCC3)n2)cc1OC | 0.2 | 74.0* | 1.0 | -0.6 | 0.4 | 10.9
CCn1c(CCNC(=O)c2ccc(OC)cc2)nnc1SCc1ccc(Cl)c(Cl)c1 | 135.8* | -149.7 | -7.4 | -11.2 | 0.4 | -7.3
N=C1/C(=C\c2coc3ccc(O)cc3c2=O)C(=O)N=C2SC=CN12 | 151.7* | -87.9 | -7.6 | -6.9 | -7.3 | 132.9
CCCN1C(=O)c2n[nH]c(C)c2C1c1ccc(Br)cc1 (stereo not drawn) | / | / | 9.8 | -1.0 | -0.3 | /
COC(=O)CSc1nc2ccc(N)cc2s1 | 0.5 | -5.9 | 3.0 | -2.8 | 0.2 | -13.6
Oc1ccc(/C=N/N2CCN(C3c4ccccc4-c4ccccc43)CC2)cc1 | 1.4 | -9.1 | -3.3 | -0.4 | 0.0 | 21.0*
O=C(COc1ccccc1C(=O)c1cnn(-c2ccccc2)c1)Nc1ccc2ccccc2c1 | 14.7 | 141.0* | -7.9 | -1.3 | 0.1 | 5.3
Clc1ccc(CN2CCN(N=Cc3ccncc3)CC2)cc1 | / | / | 1.1 | -6.4 | 0.2 | /
NC(=O)N1c2ccccc2CC(=O)c2ccccc21 | -0.3 | -0.9 | 0.3 | 3.8 | 5.0 | 34.8*
SMILES | CRFR2-BP ag | CRFBP-R2 block | DDE Tn6 FP inh | Tn7 DDE FP | proKLK7 act | CendR NRP1 mod
COc1cc2[nH]c3c(=O)n4c(nc3c2cc1OC)SCCC4 | 44.1 | 93.0* | -6.2 | -1.9 | 1.7 | 4.2
CCOC(=O)N1CCN(C(=O)c2cnn3c(C(F)F)cc(-c4ccc(C)cc4)nc23)CC1 | -4.1 | 13.9 | -4.5 | -1.8 | -1.0 | 19.7*
CC(C)CN1C(=O)[C@@]2(CC(=O)N(C)C2c2ccccc2)c2cc(-n3cc(C(C)(C)O)nn3)ccc21 (stereo partly drawn) | / | / | -3.7 | -3.8 | -0.2 | /
COc1cccc(N2[C@@H](CC(C)=O)c3ccccc3S2(=O)=O)c1 | -1.4 | 0.4 | 7.4 | -3.7 | 0.8 | 22.1*
O=C(NC(CC1=CCCCC1)c1ccc2ccccc2c1)C(F)(F)F (stereo not drawn) | / | / | 7.8 | 2.1 | -0.1 | /
COc1ccccc1OCC(=O)NCc1ccco1 | -3.1 | 12.9 | -4.9 | 3.0 | 0.5 | -3.7
C=CC[C@@H](CC(=O)N[C@H](CO)Cc1ccccc1)C(=O)N[C@H](COC(=O)[C@@H](CC=C)CC(=O)OC(C)(C)C)Cc1c[nH]c2ccccc12 | 1.3 | -4.1 | 2.4 | -1.2 | -0.3 | 26.7*
COC(=O)C1CN(Cc2ccccc2)CCS(=O)(=O)N1Cc1ccc(Cl)cc1 (stereo not drawn) | / | / | -3.6 | -6.7 | -0.3 | /
O=C(O)COc1ccc(-c2nccc(-c3ccccn3)n2)cc1 | -1.1 | 4.0 | 5.3 | -2.9 | 0.6 | 2.0
CCN(CC)S(=O)(=O)c1cc(NC(=O)COC(=O)CCC(=O)c2cccs2)ccc1C | 1.2 | -68.2 | -1.9 | -3.1 | 0.4 | 26.1*
O=C(NCc1ccccc1C(F)(F)F)c1cccc2c1C(=O)c1ccc(N3CCCCC3)cc1S2(=O)=O | 75.6* | -42.0 | -5.2 | -2.8 | 0.5 | -46.6
CCOC(=O)N1CCN(C(=O)COc2cc(C)c(Cl)c(C)c2)CC1 | 0.2 | 12.9 | 6.8 | 0.2 | -0.5 | 10.3
CCCCCn1nnnc1C1(C)Cn2nccc2C(=O)N1Cc1ccco1 (stereo not drawn) | / | / | -4.6 | -2.3 | 0.5 | /
c1ccc2c(c1)nnn2-c1ncnc2sc3c(c12)CCCC3 | -0.2 | 62.2* | 0.1 | 1.0 | -0.7 | 9.1
COc1ccc(CC(NC(C)=O)C(=O)NC2CCN(c3ncccc3[N+](=O)[O-])CC2)cc1 (stereo not drawn) | -1.6 | 27.5 | 0.3 | -1.7 | -0.5 | 13.3
CC(C)(C)OC(=O)N1CCC(c2cc(=O)n3[nH]cc(C(=O)NC4CCCC4)c3n2)CC1 | -0.3 | 50.6* | 2.7 | -2.4 | -0.5 | -18.7
O=C(Nc1ccc(Cl)cc1)c1cc(S(=O)(=O)Nc2ccccn2)ccc1Cl | -0.8 | 8.9 | -0.3 | -1.9 | 0.1 | 24.5*
O=C(COC(=O)c1cc2ccccc2cc1O)NC1CCCCC1 | -0.8 | 87.3* | -0.3 | 5.2 | 7.2 | 6.8
CN(C(=O)CN1C(=O)/C(=C/c2ccccc2Cl)SC1=S)C1CCS(=O)(=O)C1 (stereo not drawn) | 6.0 | 53.0* | -4.8 | 0.0 | 0.4 | 6.3
Cc1c(Cl)c([N+](=O)[O-])nn1CCCC(=O)Nc1cc(Oc2ccccc2)cc([N+](=O)[O-])c1 | -0.8 | 58.7* | -1.5 | 0.3 | 0.7 | -4.4
COc1ccc(C(=O)C(=O)N2CCN(C(=O)c3ccccc3C(F)(F)F)CC2)cc1OC | / | / | -1.1 | 2.7 | -0.4 | /
